Reference: ChEMBL document CHEMBL1149331, “Design, synthesis, and structure-activity relationships of haloenol lactones: site-directed and isozyme-selective glutathione S-transferase inhibitors” (J Med Chem, 2004)
Values belong to the compound of their own block, whether it stands above or below them. Activity calls are given as the source filed them. The calls are words filed in the database; no cut-off is given here.

How the values were obtained:
[1] = molecular target: T1, Glutathione S-transferase P (Homo sapiens, UniProt P09211); assay: Inactivation of recombinant human Glutathione S-transferase P
Outline: (§1)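 Recombinant human GSTP1-1 (E. coli-expressed, glutathione-agarose purified), 0.1 mg/mL, preincubated with haloenol lactone (0.17 mM, added in ethanol; vehicle control) in phosphate buffer pH 7.4 at 30 °C. Aliquots taken at 0, 2, 5, 12 min. Residual activity read by Habig assay: 1.0 mM GSH + 1.0 mM CDNB, 0.1 M phosphate pH 6.5, A340, corrected for nonenzymatic rate; kobs from time course.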
Target sequence in this assay (P09211 2-210 limits assumed): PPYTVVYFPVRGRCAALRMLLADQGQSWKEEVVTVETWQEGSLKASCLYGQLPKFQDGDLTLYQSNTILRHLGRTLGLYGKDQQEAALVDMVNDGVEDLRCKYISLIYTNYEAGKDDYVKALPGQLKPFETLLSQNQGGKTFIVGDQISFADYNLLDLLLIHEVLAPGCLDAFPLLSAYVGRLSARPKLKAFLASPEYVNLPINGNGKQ

[2] = molecular target: T1, Glutathione S-transferase P; assay: (§2) Inhibitory activity for human glutathione S-transferase-pi isozyme was determined; outline: as §1
Target sequence in this assay (P09211 whole entry): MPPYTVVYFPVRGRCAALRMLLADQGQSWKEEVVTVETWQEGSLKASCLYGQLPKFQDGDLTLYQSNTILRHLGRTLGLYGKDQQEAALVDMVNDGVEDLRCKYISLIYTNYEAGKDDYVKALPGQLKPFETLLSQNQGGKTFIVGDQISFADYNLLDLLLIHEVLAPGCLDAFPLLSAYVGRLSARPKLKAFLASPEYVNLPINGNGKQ

[3] = molecular target: T1, Glutathione S-transferase P; assay: as §2; outline: as §1; remark: listed apart in the source
Target sequence in this assay (P09211 2-210 limits assumed): as the sequence (P09211 2-210 limits assumed) above

[4] = molecular target: T1, Glutathione S-transferase P; assay: (§3) Inhibitory activity for human Glutathione S-transferase P was determined; outline: as §1
Target sequence in this assay (P09211 whole entry): as the sequence (P09211 whole entry) above

[5] = molecular target: T1, Glutathione S-transferase P; assay: as §3; outline: as §1; remark: listed apart in the source
Target sequence in this assay (P09211 2-210 limits assumed): as the sequence (P09211 2-210 limits assumed) above

K obs [1]: 0.0364
Structure (SMILES): O=C1O/C(=C/Br)CC1C/C=C/c1ccc(C(F)(F)F)cc1 (stereo not given)

K obs [1]: 0.0421
Structure (SMILES): O=C1O/C(=C/I)CC1C/C=C/c1ccccc1 (stereo not given)

Ki [4]: 6.1 µM | K obs [1]: 0.0604 | Kina [5]: 0.025 min⁻¹
Structure (SMILES): O=C1O/C(=C/Br)CC1C/C=C/c1ccccc1 (stereo not given)

K obs [1]: 0.0322
Structure (SMILES): C/C(Br)=C1/CC(C/C=C/c2ccccc2)C(=O)O1 (stereo not given)

K obs [1]: 0.0499
Structure (SMILES): O=C1O/C(=C/Br)CC1Cc1ccc2ccccc2c1 (stereo not given)

K obs [1]: inactive
Structure (SMILES): COc1ccc(/C=C/CC2C/C(=C\Br)OC2=O)cc1 (stereo not given)

K obs [1]: 0.101
Structure (SMILES): O=C1O/C(=C/Br)CC1Cc1ccccc1 (stereo not given)

K obs [1]: 0.0632
Structure (SMILES): O=C1O/C(=C/Br)CC1CCc1ccccc1 (stereo not given)

Continued, compound first:

Structure (SMILES): O=C1O/C(=C/Br)CC1c1ccccc1 (stereo not given)
Ki [2]: 124 µM | K obs [1]: 0.15 | Kina [3]: 0.097 min⁻¹

Structure (SMILES): CCCCCCCC1C/C(=C\Br)OC1=O (stereo not given)
K obs [1]: 0.0608

Structure (SMILES): CCCCCCCCCC1C/C(=C\Br)OC1=O (stereo not given)
K obs [1]: 0.0359

Structure (SMILES): O=C1O/C(=C/Br)CC1CCCCc1ccccc1 (stereo not given)
K obs [1]: 0.0366

Structure (SMILES): O=C1O/C(=C/Br)CC1CCCc1ccccc1 (stereo not given)
K obs [1]: 0.0439

Structure (SMILES): O=C1O/C(=C/Br)CC1CC1CCCCC1 (stereo not given)
K obs [1]: 0.0438

Structure (SMILES): CCCCCCCCC1C/C(=C\Br)OC1=O (stereo not given)
K obs [1]: 0.0382

Structure (SMILES): CCCCCCC1C/C(=C\Br)OC1=O (stereo not given)
K obs [1]: 0.0847
